The species entered for assay [1] is Mus musculus. Briefly: Compound was evaluated for the analgesic activity by mouse hotplate assay at the dose 0.1; No significant effect observed at the doses tested. Type of assay: functional, organism-based.
Assay [2] concerns the target T1, Neuronal acetylcholine receptor subunit alpha-3 (Homo sapiens, UniProt P32297). The assay can be described thus: Intrinsic activity against human sympathetic ganglionic type nAChRs in IMR-32 cells containing alpha-3 subtype. The format is functional, cell-based. The procedure, abridged:
(§1)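 86Rb+ efflux measured in the human neuroblastoma line IMR-32 (ganglionic-like, α3-containing nAChRs). Intrinsic activity is the maximum response as percent of the response to 100 μM (S)-nicotine. Values are means ± SEM, n ≥ 3.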

For assay [3], the species on record is Mus musculus. The assay can be described thus: Compound was evaluated for the analgesic activity by mouse hotplate assay at the doses of 0.62 and 6.2; No significant effect observed at the doses tested. The format is functional, organism-based.
In assay [4] the target is T2, Neuronal acetylcholine receptor subunit alpha-7 (Homo sapiens, UniProt P36544). Briefly: Compound was evaluated for functional activation from channel currents at human Nicotinic acetylcholine receptor alpha-7 expressed in oocytes. The format is cell-based, Oocyte.
In assay [5] the target is T2, Neuronal acetylcholine receptor subunit alpha-7. The assay can be described thus: Compound was evaluated for its ability to displace [125I]alpha-bungarotoxin (alpha-BgT) from K28 cells expressing human Nicotinic acetylcholine receptor alpha7. Type of assay: cell-based. The essentials: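 Displacement of [125I]-α-bungarotoxin from K28 cells expressing human α7 homomers. Ki values are means ± SEM, n ≥ 3.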

For assay [6], the target named is Acetylcholine receptor subunit alpha (Torpedo californica, UniProt P02710). The assay can be described thus: Compound was evaluated for its ability to displace [125 I]alpha-bungarotoxin (alpha-BgT) from torpedo alpha1-beta1-[…] electroplax. The essentials:
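Displacement of [125I]-α-bungarotoxin from Torpedo electroplax membranes (α1β1γδ). Ki values are means ± SEM, n ≥ 3.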

The target of assay [7] is T1, Neuronal acetylcholine receptor subunit alpha-3. The assay can be described thus: Functional activation of human sympathetic ganglionic type nAChRs in IMR-32 cells containing alpha-3 subtype. The format is cell-based. The procedure, abridged: as §1
In assay [8] the target is Neuronal acetylcholine receptor. The assay can be described thus: Compound was evaluated for its ability to displace [3H]-cytisine binding from high-affinity Nicotinic acetylcholine receptor in rat brain (principally the alpha4-beta2 nAChR subtype). Type of assay: tissue-based. The essentials: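 Displacement of [3H]cytisine from rat whole-brain membranes, principally α4β2 sites.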

Assay [9] relates to Canis familiaris. Briefly: Compound was evaluated for increase in diastolic blood pressure (BP) in dog at 10 nM/Kg when administered intravenously. Type of assay: functional, Canis lupus familiaris, Artery. The procedure, abridged:
(§2)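 Male beagle dogs under pentobarbital anesthesia (35 mg/kg iv, then 5 mg/kg/h iv infusion), ventilated with room air. Blood pressure was recorded by a micromanometer catheter passed via the carotid artery into the left ventricle.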

Assay [10] deals with Canis familiaris. The assay can be described thus: Compound was evaluated for increase in heart rate (HR) in dog at 10 nM/Kg when administered intravenously. Type of assay: functional, Canis lupus familiaris. The essentials: as §2
Assay [11] is filed under the species Mus musculus. Briefly: Compound was evaluated for the analgesic activity by mouse hotplate assay at the doses of 0.062 and 0.62. Type of assay: functional.
Assay [12] relates to Mus musculus. Briefly: Minimum intraperitoneal effective dose for abdominal constriction in mouse. The format is functional, Abdomen. The essentials:
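Mice, 10 per dose group, received compound ip in 0.9% saline, 10 mL/kg, 30 min before ip phenyl-p-quinone (68 μmol/kg in 5% EtOH). Writhing was scored over a 10-min window starting 5 min after the irritant. The read-out was the reduction in the number of responders versus the saline group.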

Assay [13] is filed under the species Mus musculus. The assay can be described thus: Minimum peroral effective dose for analgesic activity was determined by mouse hot plate assay. Type of assay: functional. The procedure, abridged: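 Mouse hot plate at 55 °C with 8 mice per dose. Drug in 0.9% saline was given po, 10 mL/kg, 30 min before testing, over a range of 0.19–6.2 μmol/kg. MED is the lowest dose that increases latency to the tenth jump versus saline, with a 180 s cutoff.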
For orientation: Thermal pain tests record how soon the animal reacts.

In assay [14] the target is Neuronal acetylcholine receptor; alpha4/beta2 (Homo sapiens, UniProt P17787+P43681). Briefly: Compound was evaluated for its ability to displace [3H]cytisine from K177 cells expressing human Nicotinic acetylcholine receptor alpha4-beta2. The format is cell-based. The essentials: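 Displacement of [3H]cytisine from K177 cells expressing human α4β2 nAChRs. Ki values are means ± SEM, n ≥ 3.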

Assay [15] is described as follows: Compound was evaluated for functional activation to [86Rb+] efflux From human medulloblastoma cell line TE671 expressing recombinant alpha-1-beta-1-gamma delta receptors. The note with it: TE-671. The procedure, abridged:
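86Rb+ efflux measured from the human medulloblastoma line TE671. Intrinsic activity is given as percent of the maximal response to 1 mM (S)-nicotine. Values are means ± SEM, n ≥ 3.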

A further assay deals with K177 cell line. Briefly: Compound was evaluated for functional activation to [86Rb+] efflux from human K177 cells expressing recombinant alpha4-beta2 receptors. Type of assay: cell-based. The procedure, abridged:
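86Rb+ efflux measured from K177 cells expressing recombinant human α4β2 receptors. Intrinsic activity is given as percent of the maximal response to 100 μM (S)-nicotine. Values are means ± SEM, n ≥ 3.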

Structures are written as SMILES. Calls of active or inactive are those of the source.

T2 sequence (P36544 whole entry): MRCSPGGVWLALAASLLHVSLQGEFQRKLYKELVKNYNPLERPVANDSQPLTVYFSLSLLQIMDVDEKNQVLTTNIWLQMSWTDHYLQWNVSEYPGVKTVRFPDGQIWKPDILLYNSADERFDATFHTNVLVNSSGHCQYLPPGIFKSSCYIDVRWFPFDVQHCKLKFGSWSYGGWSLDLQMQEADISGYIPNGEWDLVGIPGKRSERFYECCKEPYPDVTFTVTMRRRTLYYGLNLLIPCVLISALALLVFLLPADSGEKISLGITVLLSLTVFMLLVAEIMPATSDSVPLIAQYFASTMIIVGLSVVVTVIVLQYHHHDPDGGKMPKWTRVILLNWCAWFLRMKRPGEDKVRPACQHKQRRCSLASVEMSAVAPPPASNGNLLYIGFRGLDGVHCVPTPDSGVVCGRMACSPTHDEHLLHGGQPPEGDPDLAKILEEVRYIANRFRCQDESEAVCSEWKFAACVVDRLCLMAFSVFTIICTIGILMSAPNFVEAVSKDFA
T1 sequence (P32297 whole entry): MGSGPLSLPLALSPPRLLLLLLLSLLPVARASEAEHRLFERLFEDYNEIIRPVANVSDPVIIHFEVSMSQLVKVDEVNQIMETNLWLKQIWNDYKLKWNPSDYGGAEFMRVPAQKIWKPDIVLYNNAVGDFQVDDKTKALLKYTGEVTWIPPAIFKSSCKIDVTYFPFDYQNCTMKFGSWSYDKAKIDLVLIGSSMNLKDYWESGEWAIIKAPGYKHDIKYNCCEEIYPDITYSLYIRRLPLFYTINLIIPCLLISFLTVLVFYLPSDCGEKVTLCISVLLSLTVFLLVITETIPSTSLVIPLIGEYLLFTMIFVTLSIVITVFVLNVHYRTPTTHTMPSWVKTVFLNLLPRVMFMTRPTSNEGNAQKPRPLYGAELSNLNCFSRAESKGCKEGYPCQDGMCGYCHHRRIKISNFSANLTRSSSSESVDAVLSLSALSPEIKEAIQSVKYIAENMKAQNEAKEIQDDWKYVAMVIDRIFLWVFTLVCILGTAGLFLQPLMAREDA
Acetylcholine receptor subunit alpha, sequence (P02710 whole entry): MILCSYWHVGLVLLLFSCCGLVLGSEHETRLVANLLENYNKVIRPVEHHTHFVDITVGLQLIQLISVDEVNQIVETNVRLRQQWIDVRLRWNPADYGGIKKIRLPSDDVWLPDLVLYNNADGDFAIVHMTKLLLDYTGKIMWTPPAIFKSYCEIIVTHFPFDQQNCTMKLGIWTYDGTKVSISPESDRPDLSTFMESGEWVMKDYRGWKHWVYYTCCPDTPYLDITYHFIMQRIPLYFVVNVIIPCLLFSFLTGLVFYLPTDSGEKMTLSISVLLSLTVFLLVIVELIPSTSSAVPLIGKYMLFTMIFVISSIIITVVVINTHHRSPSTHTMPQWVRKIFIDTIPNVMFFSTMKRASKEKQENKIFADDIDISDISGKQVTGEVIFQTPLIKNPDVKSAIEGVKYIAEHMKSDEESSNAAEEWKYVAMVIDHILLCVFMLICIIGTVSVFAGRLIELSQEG
Neuronal acetylcholine receptor; alpha4/beta2, sequence (P17787 whole entry): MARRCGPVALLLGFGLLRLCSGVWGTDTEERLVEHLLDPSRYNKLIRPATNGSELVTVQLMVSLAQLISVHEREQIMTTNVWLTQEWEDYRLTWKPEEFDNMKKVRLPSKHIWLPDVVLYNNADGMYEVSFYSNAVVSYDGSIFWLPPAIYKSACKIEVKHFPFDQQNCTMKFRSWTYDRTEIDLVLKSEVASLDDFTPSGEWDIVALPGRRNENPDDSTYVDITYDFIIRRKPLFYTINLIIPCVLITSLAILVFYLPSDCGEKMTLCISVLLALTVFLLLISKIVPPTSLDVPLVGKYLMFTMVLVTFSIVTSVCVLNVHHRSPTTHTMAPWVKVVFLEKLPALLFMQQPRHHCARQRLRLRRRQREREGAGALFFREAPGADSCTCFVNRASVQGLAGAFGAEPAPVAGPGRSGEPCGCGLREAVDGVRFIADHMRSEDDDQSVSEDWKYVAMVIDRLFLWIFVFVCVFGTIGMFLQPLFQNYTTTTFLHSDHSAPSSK
Neuronal acetylcholine receptor; alpha4/beta2, sequence (P43681 whole entry): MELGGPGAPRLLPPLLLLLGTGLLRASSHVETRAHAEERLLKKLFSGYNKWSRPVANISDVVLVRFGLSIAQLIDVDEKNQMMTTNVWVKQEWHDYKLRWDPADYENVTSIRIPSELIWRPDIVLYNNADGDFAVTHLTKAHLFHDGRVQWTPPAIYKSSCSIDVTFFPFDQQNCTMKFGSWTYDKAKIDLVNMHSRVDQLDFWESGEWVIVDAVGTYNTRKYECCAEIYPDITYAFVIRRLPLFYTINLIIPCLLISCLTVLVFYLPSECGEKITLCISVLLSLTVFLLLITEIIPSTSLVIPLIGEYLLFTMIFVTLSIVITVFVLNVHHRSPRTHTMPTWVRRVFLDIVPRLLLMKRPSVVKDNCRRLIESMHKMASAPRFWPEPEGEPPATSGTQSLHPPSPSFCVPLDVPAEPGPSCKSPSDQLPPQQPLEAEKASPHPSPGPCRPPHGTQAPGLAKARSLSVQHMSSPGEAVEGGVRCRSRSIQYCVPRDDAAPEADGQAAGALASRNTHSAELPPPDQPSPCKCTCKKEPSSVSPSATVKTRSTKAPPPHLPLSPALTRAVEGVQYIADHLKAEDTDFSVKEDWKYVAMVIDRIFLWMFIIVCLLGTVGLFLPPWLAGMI

Regarding `Clc1ccc(C2CC3CCC2N3)cn1` (racemic), the MED result in the assay filed under Mus musculus [1] is “inactive”. The compound further had an IA in assay [2] of 156%.

`c1cncc(OC[C@H]2CCN2)c1`: in the assay listed under Mus musculus [3], the MED result was “inactive”. Further, the figures for the EC50 in [4] and in assay [7] were 36000 nM and 1100 nM, respectively. Also, the results for the Ki in assay [5] and in assay [6] were 1270 nM and 384 nM, respectively. In addition, in assay [2], the IA stood at 116%.

Take `Clc1ccc(OC[C@H]2CCCN2)cn1`: the MED entry in the assay listed under Mus musculus [3] is “inactive”. In addition, the Ki – broadly, the equilibrium dissociation constant of an inhibitor or competing ligand from its target – in [8] came to 0.09 nM. The EC50 (usually the concentration that produces a half-maximal response) in assay [7] was found to be 500 nM. The compound further came in with an IA in assay [2] of 110%.

The compound `Clc1ccc(OCC2CCN2)cn1` (single isomer, unassigned) [TEBANICLINE] gave a BP in the assay with Canis familiaris [9] of 23.2 mmHg. For the same compound, the HR in the assay on Canis familiaris [10] was 7.8 beats min-1. Further, the results for the MED in the assay listed under Mus musculus [11], with Mus musculus [12] and in the assay filed under Mus musculus [13] were 0.62 µM/kg, 0.19 µM/kg and 6.2 µM/kg, respectively. Moreover, the Ki in [8] worked out at 0.04 nM; in assay [5], 2060 nM; in [14], 0.055 nM; in assay [6] it was 10000 nM. For the same compound, the EC50 in assay [4] stood at 56000 nM; in assay [15], 36000 nM; in assay [7], 200 nM; with K177 cell line (k177) it was 270 nM. In addition, in assay [2], the IA stood at 116%.

Consider `Clc1ccc(OC[C@@H]2CCCN2)cn1`, for which, in the assay listed under Mus musculus [3], the MED entry is “inactive”. The affinity in assay [8] corresponds to a Ki of 0.45 nM. The compound further displayed an EC50 in assay [7] of 1190 nM. This compound came in with an IA in assay [2] of 104%.

Regarding `CN1CC[C@H]1COc1ccc(Cl)nc1`, the MED entry in the assay filed under Mus musculus [3] was “inactive”. The inhibition constant (Ki) in assay [8] worked out at 1.6 nM. The same compound showed an EC50 in assay [7] of 28900 nM. Further, the IA in assay [2] turned out to be 43%.

Take `c1cncc(OC[C@@H]2CCN2)c1`: the MED result in the assay listed under Mus musculus [3] is “inactive”. Further, the Ki in [14] was found to be 0.04 nM; in assay [6] it was 314 nM. Further, the EC50 in assay [7] is 700 nM; in the assay on K177 cell line (Homo sapiens, K177), 700 nM. In addition, in assay [2], the IA came to 113%.

The values above are taken from ChEMBL document CHEMBL1131463, “Identification and initial structure-activity relationships of (R)-5-(2-azetidinylmethoxy)-2-chloropyridine (ABT-594), a potent, orally active, non-opiate analgesic agent acting via neuronal nicotinic acetylcholine receptors” (J Med Chem, 1998).
